Measurements from different studies.
Each line is one published result; the experiments were not run side by side.
Slc6a3: Sodium-dependent dopamine transporter (Slc6a3, Rattus norvegicus, UniProt P23977)
Antigen peptide transporter 1/Antigen peptide transporter 2: Antigen peptide transporter 1/Antigen peptide transporter 2 (Homo sapiens, UniProt Q03518+Q03519)

| Compound | target | read-out | action | method | notes | measurement | result |
| --- | --- | --- | --- | --- | --- | --- | --- |
| CC(NC(C)(C)C)C(=O)c1ccccc1 (centres unmarked) | Slc6a3 | transporter uptake | inhibitor | radiometric | – | IC50 | 1.31 µM |
| COC(=O)C(NC(=O)c1cn(CCCCCO)c2ccccc12)C(C)(C)C (centres unmarked) | Cannabinoid receptor 1 (Cnr1, Rattus norvegicus, UniProt P20272) | ligand displacement | – | radioligand | cell membranes | IC50 | 0.105 µM |
| O=c1c(O)c(-c2ccc(O)c(O)c2)oc2cc(O)cc(O)c12 | CX3C chemokine receptor 1 (CX3CR1, Homo sapiens, UniProt P49238) | β-arrestin recruitment | antagonist | – | – | IC50 | 4.5 µM |
| COc1ccc2cccc(C(CO)CNC(=O)CF)c2c1 (centres unmarked) | Melatonin receptor type 1B (MTNR1B, Homo sapiens, UniProt P49286) | cAMP | agonist | TR-FRET | – | EC50 | 0.0178 µM |
| CC[C@H](C)[C@H](NC(=O)[C@H](C)NC(=O)CN)C(=O)N[C@@H](CC(=O)O)C(=O)N[C@@H](CCCCN)C(=O)N1CCC[C@H]1C(=O)N[C@H](C(=O)N[C@@H](CC(C)C)C(=O)N[C@@H](CCCCN)C(=O)O)[C@@H](C)CC | Antigen peptide transporter 1/Antigen peptide transporter 2 | ligand displacement | – | – | – | IC50 | 8.2 µM |
| CC[C@H](C)[C@H](NC(=O)[C@H](CC(C)C)NC(=O)[C@@H](N)CO)C(=O)NCC(=O)N[C@@H](CCCCN)C(=O)N[C@H](C(N)=O)C(C)C | Proteinase-activated receptor 2 (F2RL1, Homo sapiens, UniProt P55085) | calcium signal | agonist | – | – | EC50 | 28.2 µM |
| CNC(C)C(=O)c1cccc(Cl)c1 (centres unmarked) | Slc6a3 | transporter uptake | inhibitor | radiometric | – | IC50 | 0.342 µM |
| CSCC[C@H](NC(=O)[C@@H]1CCCN1C(=O)[C@H](CCCNC(=N)N)NC(=O)[C@H](CC(C)C)NC(=O)[C@@H]1CCCN1C(=O)[C@@H](NC(=O)[C@H](C)N)C(C)C)C(=O)N[C@H](C(=O)N[C@@H](Cc1ccc(O)cc1)C(=O)N[C@@H](C)C(=O)O)[C@@H](C)O | Antigen peptide transporter 1/Antigen peptide transporter 2 | ligand displacement | – | – | – | IC50 | 5 µM |
